24 compounds from article PMC11966289 (ACS Omega, 2025) can be followed below.

Data set [1] has as its system P. falciparum (D6 strain). The experiment in a line: In vitro antiplasmodial activity. Format: cell-based. The note with it: Plasmodium falciparum, D6, 72 h, read-out: P. falciparum (D6 strain) IC50.
For data set [2], the system named is P. falciparum (W2 strain). The experiment in a line: In vitro antiplasmodial activity. The class given is cell-based. The note with it: Plasmodium falciparum, W2, 72 h, read-out: P. falciparum (W2 strain) IC50. The method in brief:
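Infected erythrocytes (2% hematocrit, 2% parasitemia) in RPMI 1640 with 60 μg/mL amikacin and 10% human serum, exposed to serially diluted test compound under 90% N2/5% CO2/5% O2 at 37 °C for 72 h. Parasite LDH measured with Malstat reagent (30 min, room temperature), then NBT/PES (1 h, dark), stopped with 5% acetic acid, absorbance 650 nm. Triplicates; chloroquine/artemisinin and DMSO controls; IC50 from dose–response.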

Data set [3] can be described thus: In vitro cytotoxicity, Neutral Red assay. Format: cell-based. As to conditions: African green monkey, Vero cells.
The test system of data set [4] is P. berghei. The experiment in a line: In vivo antiplasmodial evaluation in the P. berghei-mouse malaria model. The arrangement: species or system P. berghei (Swiss Webster Hsd:ND4 mice). As to conditions: for % Parasitemia suppression day 5 / % Parasitemia suppression day 7 / MST (mean survival time) / cure (mice without parasitemia until day 28) / survival (animals survived on day 28/total): oral gavage, mice.

Consider `C[C@@H]1CC[C@H]2[C@@H](C)C(=O)O[C@@H]3O[C@@]4(C)CC[C@@H]1[C@]32OO4` [ART, artemisinin, reference compound], for which the IC50 was determined as 19 nM in data set [1] and 28.1 nM in data set [2]. Further, the 50% inhibitory concentration (IC50) at 48 h in data set [3] was more than 4.76 µg/mL.
In the case of `CCN(CC)CCCC(C)Nc1ccnc2cc(Cl)ccc12` (stereo not drawn) [CQ, Chloroquine, reference compound], in data set [1], the IC50 is 60 nM. Further, the IC50 in data set [2] turned out to be 853 nM. In addition, in data set [3], the IC50 at 48 h is more than 4.76 µg/mL. Also, in data set [4] (33.3 mg/kg × 3 days), the “% Parasitemia suppression day 5” value is given as 100.00%, the “% Parasitemia suppression day 7” value was 100.00%, the “MST (mean survival time)” value is 28 days and the “cure (mice without parasitemia until day 28)” value is listed as 2/5. The “survival (animals survived on day 28/total)” value in data set [4] (33.3 mg/kg × 3 days) is recorded as 5/5.
Turning to `Cc1cc(Cl)nc(N2CCN(CCNc3ccnc4cc(Cl)ccc34)CC2)n1` [Compound 5a, 7-Chloro-N-(2-(4-(4-chloro-6-methylpyrimidin-2-yl)piperazin-1-yl)ethyl)quinolin-4-amine], the IC50 in data set [1] came out at 70 nM; in data set [2], 210 nM. Also, the IC50 at 48 h in data set [3] is more than 4.76 µg/mL.
The matching figures for `Cc1cc(Cl)nc(N2CCN(CCCNc3ccnc4cc(Cl)ccc34)CC2)n1` [Compound 5b, 7-Chloro-N-(3-(4-(4-chloro-6-methylpyrimidin-2-yl)piperazin-1-yl)propyl)quinolin-4-amine]: 100 nM, 350 nM and more than 4.76 µg/mL.
On the same counts, the results for `Clc1ccc2c(NCCCN3CCN(c4nccc(Cl)n4)CC3)ccnc2c1` [Compound 5c, 7-Chloro-N-(3-(4-(4-chloropyrimidin-2-yl)piperazin-1-yl)propyl)quinolin-4-amine] are 62 nM, 230 nM and more than 4.76 µg/mL.
On to `Cc1cc(N2CCN(CCNc3ccnc4cc(Cl)ccc34)CC2)nc(Cl)n1` [Compound 6a, 7-Chloro-N-(2-(4-(2-chloro-6-methylpyrimidin-4-yl)piperazin-1-yl)ethyl)quinolin-4-amine], for which the 50% inhibitory concentration (IC50) in data set [1] came to 79 nM; in data set [2], 500 nM. The compound also yielded a 50% inhibitory concentration (IC50) at 48 h in data set [3] of more than 4.76 µg/mL.
The matching figures for `Cc1cc(N2CCN(CCCNc3ccnc4cc(Cl)ccc34)CC2)nc(Cl)n1` [Compound 6b, 7-Chloro-N-(3-(4-(2-chloro-6-methylpyrimidin-4-yl)piperazin-1-yl)propyl)quinolin-4-amine]: 66 nM, 200 nM and more than 4.76 µg/mL.
Consider `Clc1ccc2c(NCCCN3CCN(c4ccnc(Cl)n4)CC3)ccnc2c1` [Compound 6c, 7-Chloro-N-(3-(4-(2-chloropyrimidin-4-yl)piperazin-1-yl)propyl)quinolin-4-amine], for which the results for the IC50 in data set [1] and in data set [2] were 73 nM and 420 nM, respectively. The compound also yielded an IC50 at 48 h in data set [3] of more than 4.76 µg/mL.
The matching figures for `Cc1cc(N2CCN(CCNc3ccnc4cc(Cl)ccc34)CC2)nc(N2CCCCC2)n1` [Compound 7a, 7-Chloro-N-(2-(4-(6-methyl-2-(piperidin-1-yl)pyrimidin-4-yl)piperazin-1-yl)ethyl) quinolin-4-amine]: 32 nM, 40 nM and more than 4.76 µg/mL.
On the same counts, the results for `Cc1cc(N2CCN(CCNc3ccnc4cc(Cl)ccc34)CC2)nc(N2CCOCC2)n1` [Compound 7b, 7-Chloro-N-(2-(4-(6-methyl-2-morpholinopyrimidin-4-yl)piperazin-1-yl)ethyl) quinolin-4-amine] are 95 nM, 49 nM and more than 4.76 µg/mL.
On the same counts, the results for `Cc1cc(N2CCN(CCNc3ccnc4cc(Cl)ccc34)CC2)nc(N2CCSCC2)n1` [Compound 7c, 7-Chloro-N-(2-(4-(6-methyl-2-thiomorpholinopyrimidin-4-yl)piperazin-1-yl)ethyl) quinolin-4-amine] are 38 nM, 64 nM and more than 4.76 µg/mL.
In the case of `Cc1cc(N2CCN(CCNc3ccnc4cc(Cl)ccc34)CC2)nc(N2CCCC2)n1` [Compound 7d, 7-Chloro-N-(2-(4-(6-methyl-2-(pyrrolidin-1-yl)pyrimidin-4-yl)piperazin-1-yl)ethyl) quinolin-4-amine], the half-maximal inhibitory concentration (IC50) in data set [1] was 13 nM; in data set [2], 20 nM. The same compound displayed an IC50 at 48 h in data set [3] of more than 4.76 µg/mL.
Take `CCN1CCN(c2nc(C)cc(N3CCN(CCNc4ccnc5cc(Cl)ccc45)CC3)n2)CC1` [Compound 7e, 7-Chloro-N-(2-(4-(2-(4-ethylpiperazin-1-yl)-6-methylpyrimidin-4-yl)piperazin-1-yl)ethyl)quinolin-4-amine]: the IC50 in data set [1] came out at 21 nM. For the same compound, the concentration for half-maximal inhibition (IC50) in data set [2] came to 16 nM. In data set [3], the concentration for half-maximal inhibition (IC50) at 48 h was more than 4.76 µg/mL. In data set [4] (11.1 mg/kg × 3 days), the “% Parasitemia suppression day 5” value was found to be 94.31%, the “% Parasitemia suppression day 7” value is 41.53%, the “MST (mean survival time)” value was 21.4 days and the “cure (mice without parasitemia until day 28)” value is listed as 0/5. Besides, the “survival (animals survived on day 28/total)” value in data set [4] (11.1 mg/kg × 3 days) was 2/5. Besides, in data set [4] (33.3 mg/kg × 3 days), the “% Parasitemia suppression day 5” value is given as 100.00%, the “% Parasitemia suppression day 7” value amounted to 100.00%, the “MST (mean survival time)” value amounted to 28 days and the “cure (mice without parasitemia until day 28)” value was 5/5. Besides, the “survival (animals survived on day 28/total)” value in data set [4] (33.3 mg/kg × 3 days) is 5/5. In data set [4] (33.33 mg/kg dose, oral gavage once daily days 0, 1, 2, day not given), this compound registered a parasitemia suppression of 100%. In addition, in data set [4] (100 mg/kg × 3 days), the “% Parasitemia suppression day 5” value amounted to 100.00%, the “% Parasitemia suppression day 7” value is 100.00%, the “MST (mean survival time)” value was 28 days and the “cure (mice without parasitemia until day 28)” value is recorded as 5/5.
Take `Cc1cc(N2CCN(CCCNc3ccnc4cc(Cl)ccc34)CC2)nc(N2CCCCC2)n1` [Compound 7f, 7-Chloro-N-(3-(4-(6-methyl-2-(piperidin-1-yl)pyrimidin-4-yl)piperazin-1-yl)propyl) quinolin-4-amine]: the IC50 was found to be 15 nM in data set [1] and 34 nM in data set [2]. This compound also displayed a half-maximal inhibitory concentration (IC50) at 48 h in data set [3] of more than 4.76 µg/mL.
As for `Cc1cc(N2CCN(CCCNc3ccnc4cc(Cl)ccc34)CC2)nc(N2CCOCC2)n1` [Compound 7g, 7-Chloro-N-(3-(4-(6-methyl-2-morpholinopyrimidin-4-yl)piperazin-1-yl)propyl) quinolin-4-amine], the 50% inhibitory concentration (IC50) in data set [1] is 15 nM; in data set [2], 43 nM. In data set [3], this compound had a 50% inhibitory concentration (IC50) at 48 h of more than 4.76 µg/mL.
On the same counts, the results for `Cc1cc(N2CCN(CCCNc3ccnc4cc(Cl)ccc34)CC2)nc(N2CCSCC2)n1` [Compound 7h, 7-Chloro-N-(3-(4-(6-methyl-2-thiomorpholinopyrimidin-4-yl)piperazin-1-yl)propyl) quinolin-4-amine] are 18 nM, 50 nM and more than 4.76 µg/mL.
Regarding `CCN1CCN(c2nc(C)cc(N3CCN(CCCNc4ccnc5cc(Cl)ccc45)CC3)n2)CC1` [Compound 7j, 7-Chloro-N-(3-(4-(2-(4-ethylpiperazin-1-yl)-6-methylpyrimidin-4-yl)piperazin-1-yl)propyl)quinolin-4-amine], the half-maximal inhibitory concentration (IC50) in data set [1] stood at 19 nM; in data set [2] it was 20 nM. In data set [3], this compound registered an IC50 at 48 h of more than 4.76 µg/mL.
For `Cc1cc(N2CCN(CCCNc3ccnc4cc(Cl)ccc34)CC2)nc(N2CCN(C)CC2)n1` [Compound 7k, 7-Chloro-N-(3-(4-(6-methyl-2-(4-methylpiperazin-1-yl)pyrimidin-4-yl)piperazin-1-yl)propyl)quinolin-4-amine], the results for the IC50 in data set [1] and in data set [2] were 19 nM and 22 nM, respectively. The IC50 at 48 h in data set [3] is more than 4.76 µg/mL.
Consider `Clc1ccc2c(NCCCN3CCN(c4ccnc(N5CCCCC5)n4)CC3)ccnc2c1` [Compound 7l, 7-Chloro-N-(3-(4-(2-(piperidin-1-yl)pyrimidin-4-yl)piperazin-1-yl)propyl)quinolin-4-amine], for which the IC50 in data set [1] was 14 nM; in data set [2] it was 31 nM. Besides, the IC50 at 48 h in data set [3] is more than 4.76 µg/mL.
On the same counts, the results for `Clc1ccc2c(NCCCN3CCN(c4ccnc(N5CCOCC5)n4)CC3)ccnc2c1` [Compound 7m, 7-Chloro-N-(3-(4-(2-morpholinopyrimidin-4-yl)piperazin-1-yl)propyl)quinolin-4-amine] are 20 nM, 34 nM and more than 4.76 µg/mL.
In the case of `Clc1ccc2c(NCCCN3CCN(c4ccnc(N5CCSCC5)n4)CC3)ccnc2c1` [Compound 7n, 7-Chloro-N-(3-(4-(2-thiomorpholinopyrimidin-4-yl)piperazin-1-yl)propyl)quinolin-4-amine], the half-maximal inhibitory concentration (IC50) in data set [1] is 4080 nM; in data set [2] it was more than 9830 nM. This compound also returned a concentration for half-maximal inhibition (IC50) at 48 h in data set [3] of more than 4.76 µg/mL.
For `CCN1CCN(c2nccc(N3CCN(CCCNc4ccnc5cc(Cl)ccc45)CC3)n2)CC1` [Compound 7p, 7-Chloro-N-(3-(4-(2-(4-ethylpiperazin-1-yl)pyrimidin-4-yl)piperazin-1-yl)propyl) quinolin-4-amine], the half-maximal inhibitory concentration (IC50) was 13 nM in data set [1] and 20 nM in data set [2]. Moreover, the IC50 at 48 h in data set [3] is more than 4.76 µg/mL.
For the compound `CN1CCN(c2nccc(N3CCN(CCCNc4ccnc5cc(Cl)ccc45)CC3)n2)CC1` [Compound 7q, 7-Chloro-N-(3-(4-(2-(4-methylpiperazin-1-yl)pyrimidin-4-yl)piperazin-1-yl)propyl) quinolin-4-amine], the figures for the half-inhibitory concentration (IC50) in data set [1] and in data set [2] were 14 nM and 17 nM, respectively. In data set [3], this compound came in with a half-maximal inhibitory concentration (IC50) at 48 h of more than 4.76 µg/mL.
The compound `COc1cccc2c1C(=O)c1c(O)c3c(c(O)c1C2=O)C[C@@](O)(C(=O)CO)C[C@@H]3O[C@H]1C[C@H](N)[C@H](O)[C@H](C)O1` [doxorubicin, reference compound] registered a 50% inhibitory concentration (IC50) at 48 h in data set [3] of 8600 ± 400 nM.

The IC50 is the point on the concentration scale where inhibition reaches its midpoint.
